The source of these data is ChEMBL document CHEMBL3124807 (Eur J Med Chem, 2014).

The first series concerns the target T1, Prostaglandin G/H synthase 1 (Ovis aries, UniProt P05979).
T1 sequence (P05979 whole entry): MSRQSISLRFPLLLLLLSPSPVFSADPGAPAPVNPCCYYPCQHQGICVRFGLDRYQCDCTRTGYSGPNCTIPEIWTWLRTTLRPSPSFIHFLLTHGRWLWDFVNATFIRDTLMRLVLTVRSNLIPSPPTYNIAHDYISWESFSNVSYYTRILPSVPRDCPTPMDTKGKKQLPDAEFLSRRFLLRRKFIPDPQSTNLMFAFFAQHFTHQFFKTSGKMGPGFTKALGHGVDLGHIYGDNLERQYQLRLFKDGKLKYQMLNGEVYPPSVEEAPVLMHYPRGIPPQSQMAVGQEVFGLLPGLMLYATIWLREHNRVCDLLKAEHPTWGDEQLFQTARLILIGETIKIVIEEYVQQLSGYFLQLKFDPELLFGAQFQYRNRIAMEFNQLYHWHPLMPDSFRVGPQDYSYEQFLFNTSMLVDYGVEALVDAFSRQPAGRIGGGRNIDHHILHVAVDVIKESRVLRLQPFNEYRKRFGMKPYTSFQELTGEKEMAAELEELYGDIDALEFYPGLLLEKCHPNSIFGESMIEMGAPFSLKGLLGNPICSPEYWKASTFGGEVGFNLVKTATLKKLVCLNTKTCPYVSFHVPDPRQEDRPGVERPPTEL
Nature of the series: Inhibition of ovine COX1 using arachidonic acid as substrate incubated for 10 mins prior to substrate addition measured after 2 mins by enzyme immunoassay.
Conditions: not given
The gist of the method: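 Ovine COX-1 in 0.1 M Tris-HCl pH 8.0 with 5 mM EDTA, 2 mM phenol and heme. Test concentrations were 0, 0.01, 0.1, 1, 10 and 50 (final volume 1 ml). Preincubated 10 min at 37 °C, then arachidonic acid (100) was added and the reaction was stopped with 1 M HCl after 2 min. PGF2α (from SnCl2 reduction of PGH2) was quantified by competitive EIA at 410 nm. IC50 was taken from the concentration–inhibition curve, duplicates.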
A word on the IC50: it is the concentration needed to halve the response being measured. `COc1c(-c2cc(-c3cccnc3)nn2-c2ccc(S(N)(=O)=O)cc2)c(O)c(OC)c2occc12`: the half-inhibitory concentration (IC50) was greater than 50 µM.

`COc1cc2occc2c(OC)c1-c1cc(-c2ccc(C(F)(F)F)cc2)n(-c2ccc(S(N)(=O)=O)cc2)n1` gave a 50% inhibitory concentration (IC50) greater than 50 µM.

`COc1cc2occc2c(OC)c1-c1cc(-c2ccccc2)n(-c2ccc(S(N)(=O)=O)cc2)n1` had an IC50 greater than 50 µM.

On to `COc1c(-c2cc(-c3cccnc3)nn2-c2ccc(S(N)(=O)=O)cc2)c(O)cc2occc12`, for which the IC50 was greater than 50 µM.

For the compound `COc1c(-c2cc(C)nn2-c2ccc(S(N)(=O)=O)cc2)c(O)cc2occc12`, the IC50 is greater than 50 µM.

In another series the test system is Rattus norvegicus. Nature of the series: Antiinflammatory activity in Wistar albino rat assessed as inhibition of formalin-induced paw edema at 50 mg/kg, po administered 1 hr prior to formalin challenge measured after 30 mins relative to control. Type of series: functional.
Conditions: not given
In a few lines: (§1)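 Adult male Wistar albino rats (120–150 g), five per group. Dosed orally at 50 mg/kg in 10% aqueous DMSO (v/v) 1 h before 0.1 ml of 2.5% formalin was injected subcutaneously into the right hind paw; vehicle-only control group. Paw thickness was measured by Vernier caliper at 0 h and at 30 min, 1, 2 and 3 h. Edema inhibition % = (Vc − Vt)/Vc × 100; means of five ± S.E.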
The term inhibition in vivo denotes the relative decrease from the control value, in per cent. As for `COc1c(-c2cc(-c3cccnc3)nn2-c2ccc(S(N)(=O)=O)cc2)c(O)c(OC)c2occc12`, the inhibition in vivo at 50 mg/kg turned out to be 90.7%.

Take `COc1cc2occc2c(OC)c1-c1cc(-c2ccc(C(F)(F)F)cc2)n(-c2ccc(S(N)(=O)=O)cc2)n1`: the inhibition in vivo at 50 mg/kg was 66.7%.

As to `COc1c(-c2cc(-c3cccnc3)nn2-c2ccc(S(N)(=O)=O)cc2)c(O)cc2occc12`, the inhibition in vivo at 50 mg/kg was found to be 90.1%.

In a further series the test system is Rattus norvegicus. Nature of the series: Antiinflammatory activity in Wistar albino rat assessed as inhibition of formalin-induced paw edema at 50 mg/kg, po administered 1 hr prior to formalin challenge measured after 1 hr relative to control. Type of series: functional.
Conditions: not given
In a few lines: as §1
In the case of `COc1c(-c2cc(-c3cccnc3)nn2-c2ccc(S(N)(=O)=O)cc2)c(O)c(OC)c2occc12`, the inhibition in vivo at 50 mg/kg was found to be 96.5%.

With `COc1cc2occc2c(OC)c1-c1cc(-c2ccc(C(F)(F)F)cc2)n(-c2ccc(S(N)(=O)=O)cc2)n1`, the inhibition in vivo at 50 mg/kg is 77.2%.

For `COc1c(-c2cc(-c3cccnc3)nn2-c2ccc(S(N)(=O)=O)cc2)c(O)cc2occc12`, the inhibition in vivo at 50 mg/kg was found to be 96.2%.

The next series has as its target T2, Prostaglandin G/H synthase 2 (Homo sapiens, UniProt P35354).
T2 sequence (P35354 whole entry): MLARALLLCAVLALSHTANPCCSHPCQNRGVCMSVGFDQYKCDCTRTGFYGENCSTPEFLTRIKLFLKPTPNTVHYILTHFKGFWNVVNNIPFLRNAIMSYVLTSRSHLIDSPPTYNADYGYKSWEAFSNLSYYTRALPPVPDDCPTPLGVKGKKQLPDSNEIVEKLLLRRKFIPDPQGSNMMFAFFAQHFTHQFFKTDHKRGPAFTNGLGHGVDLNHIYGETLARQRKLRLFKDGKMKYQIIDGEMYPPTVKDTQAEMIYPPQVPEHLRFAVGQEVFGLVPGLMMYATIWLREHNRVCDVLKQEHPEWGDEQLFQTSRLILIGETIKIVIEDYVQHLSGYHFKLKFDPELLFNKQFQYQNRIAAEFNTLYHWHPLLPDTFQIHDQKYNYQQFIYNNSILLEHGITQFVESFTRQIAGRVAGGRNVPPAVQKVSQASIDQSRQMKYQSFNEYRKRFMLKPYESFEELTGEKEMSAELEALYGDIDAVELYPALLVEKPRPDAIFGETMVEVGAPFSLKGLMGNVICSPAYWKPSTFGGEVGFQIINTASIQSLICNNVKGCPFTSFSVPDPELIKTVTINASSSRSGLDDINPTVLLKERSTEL
Nature of the series: Inhibition of human recombinant COX2 using arachidonic acid as substrate incubated for 10 mins prior to substrate addition measured after 2 mins by enzyme immunoassay.
Conditions: not given
Regarding `COc1c(-c2cc(-c3cccnc3)nn2-c2ccc(S(N)(=O)=O)cc2)c(O)c(OC)c2occc12`, the 50% inhibitory concentration (IC50) was found to be 0.36 µM.

Take `COc1cc2occc2c(OC)c1-c1cc(-c2ccc(C(F)(F)F)cc2)n(-c2ccc(S(N)(=O)=O)cc2)n1`: the 50% inhibitory concentration (IC50) was found to be 0.34 µM.

In the case of `COc1cc2occc2c(OC)c1-c1cc(-c2ccccc2)n(-c2ccc(S(N)(=O)=O)cc2)n1`, the IC50 stood at 35 µM.

On to `COc1c(-c2cc(-c3cccnc3)nn2-c2ccc(S(N)(=O)=O)cc2)c(O)cc2occc12`, for which the IC50 amounted to 0.4 µM.

`COc1c(-c2cc(C)nn2-c2ccc(S(N)(=O)=O)cc2)c(O)cc2occc12`: the concentration for half-maximal inhibition (IC50) worked out at 7.5 µM.

In the next series the test system is Rattus norvegicus. Kind of series: Ulcerogenic effect in fasted Wistar albino rat at 50 mg/kg, po measured 2 hrs post last dose. It counts as toxicity, organism-based. Details: dose 50 mg/kg, route oral. To be noted: in vivo. In a few lines: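 Adult male Wistar albino rats (120–150 g), five per group, fasted 18 h before dosing. Oral doses were given for three successive days (test compounds 50 mg/kg, ibuprofen 25 mg/kg; control 10% aqueous DMSO), with feeding 2 h after dosing. Stomachs were removed 2 h after the last dose, opened along the greater curvature, rinsed with 0.9% NaCl and examined under a 10× lens. Ulcer index followed Robert's method (incidence/10, mean ulcer number, severity score).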
Compound `COc1c(-c2cc(-c3cccnc3)nn2-c2ccc(S(N)(=O)=O)cc2)c(O)c(OC)c2occc12` had a UI of 10.5.

In turn, `COc1cc2occc2c(OC)c1-c1cc(-c2ccc(C(F)(F)F)cc2)n(-c2ccc(S(N)(=O)=O)cc2)n1` showed a UI of 10.5.

With `COc1c(-c2cc(-c3cccnc3)nn2-c2ccc(S(N)(=O)=O)cc2)c(O)cc2occc12`, the UI was 13.82.

The subject of the next series is Rattus norvegicus. Nature of the series: Ulcerogenic effect in fasted Wistar albino rat assessed as reduction in ulcerogenic potential at 50 mg/kg, po measured 2 hrs post last dose relative to celecoxib. Type of series: toxicity, organism-based. More on the design: dose 50 mg/kg, route oral; scale not given: the % may be the effect or the level left. The note with it: in vivo.
Take `COc1c(-c2cc(-c3cccnc3)nn2-c2ccc(S(N)(=O)=O)cc2)c(O)c(OC)c2occc12`: the Activity was found to be 40%.

The next series deals with Rattus norvegicus. Kind of series: Antiinflammatory activity in Wistar albino rat assessed as inhibition of formalin-induced paw edema at 50 mg/kg, po administered 1 hr prior to formalin challenge measured after 2 hrs relative to control.
Conditions: not given
It counts as functional. In a few lines: as §1
Take `COc1c(-c2cc(-c3cccnc3)nn2-c2ccc(S(N)(=O)=O)cc2)c(O)c(OC)c2occc12`: the inhibition in vivo at 50 mg/kg was determined as 100%.

As for `COc1cc2occc2c(OC)c1-c1cc(-c2ccc(C(F)(F)F)cc2)n(-c2ccc(S(N)(=O)=O)cc2)n1`, the inhibition in vivo at 50 mg/kg was 94.8%.

In the case of `COc1c(-c2cc(-c3cccnc3)nn2-c2ccc(S(N)(=O)=O)cc2)c(O)cc2occc12`, the inhibition in vivo at 50 mg/kg was 100%.

System in a further series: not listed separately
Kind of series: Selectivity index, ratio of IC50 for ovine COX1 to IC50 for human recombinant COX2.
Conditions: not given
The gist of the method:
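IC50 (COX-1)/IC50 (COX-2). Both IC50 values come from the EIA described above, run with ovine COX-1 or human recombinant COX-2 under the same buffer, preincubation, arachidonic acid and duplicate conditions.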
Take `COc1c(-c2cc(-c3cccnc3)nn2-c2ccc(S(N)(=O)=O)cc2)c(O)c(OC)c2occc12`: the Ratio IC50 is greater than 139.

With `COc1cc2occc2c(OC)c1-c1cc(-c2ccc(C(F)(F)F)cc2)n(-c2ccc(S(N)(=O)=O)cc2)n1`, the Ratio IC50 was greater than 147.

Regarding `COc1cc2occc2c(OC)c1-c1cc(-c2ccccc2)n(-c2ccc(S(N)(=O)=O)cc2)n1`, the Ratio IC50 was greater than 1.43.

In the case of `COc1c(-c2cc(-c3cccnc3)nn2-c2ccc(S(N)(=O)=O)cc2)c(O)cc2occc12`, the Ratio IC50 is greater than 125.

With `COc1c(-c2cc(C)nn2-c2ccc(S(N)(=O)=O)cc2)c(O)cc2occc12`, the Ratio IC50 was greater than 6.67.

The next series has as its system Rattus norvegicus. Nature of the series: Antiinflammatory activity in Wistar albino rat assessed as inhibition of formalin-induced paw edema at 50 mg/kg, po administered 1 hr prior to formalin challenge measured after 3 hrs relative to control. It counts as functional.
Conditions: not given
In a few lines: as §1
Take `COc1c(-c2cc(-c3cccnc3)nn2-c2ccc(S(N)(=O)=O)cc2)c(O)c(OC)c2occc12`: the inhibition in vivo at 50 mg/kg came out at 100%.

For `COc1cc2occc2c(OC)c1-c1cc(-c2ccc(C(F)(F)F)cc2)n(-c2ccc(S(N)(=O)=O)cc2)n1`, the inhibition in vivo at 50 mg/kg turned out to be 91.8%.

In the case of `COc1c(-c2cc(-c3cccnc3)nn2-c2ccc(S(N)(=O)=O)cc2)c(O)cc2occc12`, the inhibition in vivo at 50 mg/kg worked out at 100%.
